Data set [1] concerns the target T1, Amine oxidase [flavin-containing] A (Homo sapiens, UniProt P21397).
T1 sequence (P21397 whole entry): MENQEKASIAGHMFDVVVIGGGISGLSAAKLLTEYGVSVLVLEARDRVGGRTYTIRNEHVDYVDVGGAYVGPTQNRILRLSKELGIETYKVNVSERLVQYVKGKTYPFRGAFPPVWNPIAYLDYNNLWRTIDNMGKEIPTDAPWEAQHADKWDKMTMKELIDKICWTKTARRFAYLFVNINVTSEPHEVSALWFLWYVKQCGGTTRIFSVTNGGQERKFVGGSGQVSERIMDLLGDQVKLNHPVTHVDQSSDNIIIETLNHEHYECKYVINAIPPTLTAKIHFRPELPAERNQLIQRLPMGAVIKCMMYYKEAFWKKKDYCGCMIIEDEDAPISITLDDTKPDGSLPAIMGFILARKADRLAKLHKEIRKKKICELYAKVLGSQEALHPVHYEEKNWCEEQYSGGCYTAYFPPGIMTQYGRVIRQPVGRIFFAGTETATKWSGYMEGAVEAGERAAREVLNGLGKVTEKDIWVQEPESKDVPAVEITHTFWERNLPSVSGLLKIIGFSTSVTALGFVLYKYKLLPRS
Briefly: Inhibition of human recombinant MAO-A expressed in baculovirus infected BTI-TN5B1-4 cells using p-tyramine as substrate assessed as reduction in H2O2 production at 100 uM preincubated for 15 mins followed by substrate addition measured after 15 mins by Amplex red dye based fluorescence assay. The conditions noted are these: 0.25 h. The method in brief:
(§1)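 Microsomal hMAO-A (1.1 µg protein) or hMAO-B (7.5 µg protein) from baculovirus-infected insect cells was used, with each amount adjusted to an oxidation rate of 165±2 pmol p-tyramine/min. Enzyme and test drug in 0.5M sodium phosphate pH 7.4 were pre-incubated 15 min at 37 °C. The reaction was started with final 200 µM Amplex Red, 1 U/mL HRP and 1 mM p-tyramine. Resorufin fluorescence (ex 545/em 590 nm) was followed for 15 min at 37 °C, background without enzyme was subtracted, and controls received vehicle.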

Data set [2] deals with T2, Amine oxidase [flavin-containing] B (Homo sapiens, UniProt P27338).
T2 sequence (P27338 whole entry): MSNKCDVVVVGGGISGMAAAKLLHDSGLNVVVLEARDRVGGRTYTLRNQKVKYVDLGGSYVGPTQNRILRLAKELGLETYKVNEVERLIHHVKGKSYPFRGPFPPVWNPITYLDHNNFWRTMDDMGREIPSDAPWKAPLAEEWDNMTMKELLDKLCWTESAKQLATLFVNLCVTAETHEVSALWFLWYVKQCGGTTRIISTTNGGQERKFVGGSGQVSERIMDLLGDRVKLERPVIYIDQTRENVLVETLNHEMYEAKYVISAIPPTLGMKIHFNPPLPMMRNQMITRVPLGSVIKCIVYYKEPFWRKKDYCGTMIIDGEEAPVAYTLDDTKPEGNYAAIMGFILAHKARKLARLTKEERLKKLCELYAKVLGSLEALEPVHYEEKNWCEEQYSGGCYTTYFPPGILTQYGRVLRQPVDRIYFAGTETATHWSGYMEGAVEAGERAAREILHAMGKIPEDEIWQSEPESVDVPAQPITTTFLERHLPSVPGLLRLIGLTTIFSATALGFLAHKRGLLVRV
Briefly: Inhibition of human recombinant MAO-B expressed in baculovirus infected BTI-TN5B1-4 cells using p-tyramine as substrate assessed as reduction in H2O2 production preincubated for 15 mins followed by substrate addition measured after 15 mins by Amplex red dye based fluorescence assay. The data set is classed as cell-based.

For the next data set, the species on record is Homo sapiens. Put plainly: Selectivity index, ratio of IC50 for human recombinant MAO-A expressed in baculovirus infected BTI-TN5B1-4 cells to IC50 for human recombinant MAO-B expressed in baculovirus infected BTI-TN5B1-4 cells. The method in brief:
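IC50 values for hMAO-A and hMAO-B were obtained in the same p-tyramine/Amplex Red assay (15 min pre-incubation, 37 °C, 15 min fluorescence read). Each IC50 came from linear least-squares regression of % inhibition versus log molar concentration, using 4–6 concentrations giving 20–80% inhibition. Selectivity was taken as IC50(MAO-A)/IC50(MAO-B).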

The test system of data set [3] is SH-SY5Y. Put plainly: Cytotoxicity against human SH-SY5Y cells at 10 uM after 24 hrs by MTT assay. It counts as cell-based. The method in brief: (§2)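 SH-SY5Y neuroblastoma cells were seeded at 1.10⁶/mL and incubated overnight. Compounds in DMSO (1%) were added, with 1% DMSO-treated cells as negative control, for 24 h. MTT solution (5 mg/ml in PBS, 10%) was then added for 2 h at 37 °C, and the crystals were dissolved in DMSO. A540 was read, and viability was taken as % of negative-control absorbance.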
For orientation: Tetrazolium dyes change colour on reduction, which living cells bring about.

Data set [4] addresses T2, Amine oxidase [flavin-containing] B. Briefly: Inhibition of human recombinant MAO-B expressed in baculovirus infected BTI-TN5B1-4 cells using p-tyramine as substrate assessed as reduction in H2O2 production at 100 uM preincubated for 15 mins followed by substrate addition measured after 15 mins by Amplex red dye based fluorescence assay relative to control. As to conditions: 0.25 h; call rule not given here.

The target is the same in data set [5]. Put plainly: Inhibition of human recombinant MAO-B expressed in baculovirus infected BTI-TN5B1-4 cells using p-tyramine as substrate assessed as reduction in H2O2 production at 100 uM preincubated for 15 mins followed by substrate addition measured after 15 mins by Amplex red dye based fluorescence assay. The conditions noted are these: 0.25 h. The method in brief: as §1

In data set [6] the test system is SH-SY5Y. Briefly: Cytotoxicity against human SH-SY5Y cells at 20 uM after 24 hrs by MTT assay. The data set is classed as cell-based. The method in brief:
as §2

From ChEMBL document CHEMBL4190306, “Synthesis and structure-activity relationship study of novel 3-heteroarylcoumarins based on pyridazine scaffold as selective MAO-B inhibitors” (Eur J Med Chem, 2017) come the findings set out here.

Usually IC50 stands for the concentration that inhibits the measured activity by half. Usually inhibition stands for the drop in the measured response relative to a control, in per cent.

Turning to `COc1cccc2cc(-c3ccc(Cl)nn3)c(=O)oc12`, in data set [1], the “inhibition (INH)” value was “Not Active”. Also, in data set [2], the concentration for half-maximal inhibition (IC50) was found to be 30.1 µM. In addition, in the data set listed under Homo sapiens, the Ratio IC50 is over 3.3. The Activity result in the data set on SH-SY5Y [3] is “Non-Toxic”.

Turning to `Cc1ccc2cc(-c3ccc(Br)nn3)c(=O)oc2c1`, the “inhibition (INH)” value in data set [1] is “Not Active”. Besides, in data set [2], the IC50 was 0.75 µM. For the same compound, the Ratio IC50 in the data set filed under Homo sapiens was over 133. Also, the Activity entry in the data set on SH-SY5Y [3] was “Non-Toxic”.

Regarding `COc1ccc2cc(-c3ccc(Br)nn3)c(=O)oc2c1`, in data set [1], the “inhibition (INH)” value was “Not Active”. Also, in data set [2], the half-maximal inhibitory concentration (IC50) worked out at 3.05 µM. Also, the Ratio IC50 in the data set filed under Homo sapiens is over 32.8. In addition, in the data set with SH-SY5Y [3], the Activity entry is reported as “Non-Toxic”.

As for `COc1ccc2cc(-c3ccc(Cl)nn3)c(=O)oc2c1`, the “inhibition (INH)” value in data set [1] is “Not Active”. In addition, the IC50 in data set [2] is 19.2 µM. In addition, the Ratio IC50 in the data set listed under Homo sapiens was over 5.2. In addition, the Activity entry with SH-SY5Y [3] is “Non-Toxic”.

Turning to `COc1ccc(-c2cc3ccc(C)cc3oc2=O)nn1`, the “inhibition (INH)” value in data set [1] is reported as “Not Active”. For the same compound, the concentration for half-maximal inhibition (IC50) in data set [2] amounted to 13.5 µM. The Ratio IC50 in the data set filed under Homo sapiens is over 7.4. In addition, in the data set with SH-SY5Y [3], the Activity result was “Non-Toxic”.

As to `COc1ccc2oc(=O)c(-c3ccc(Cl)nn3)cc2c1`, the “inhibition (INH)” value in data set [1] is reported as “Not Active”. In addition, the IC50 in data set [2] was found to be 8.8 µM. Further, the Ratio IC50 in the data set filed under Homo sapiens is over 11.4. Moreover, the Activity entry with SH-SY5Y [3] is recorded as “Non-Toxic”.

Turning to `COc1ccc2cc(-c3ccc(OC)nn3)c(=O)oc2c1`, the “inhibition (INH)” value in data set [1] is on record as “Not Active”. Besides, in the data set with SH-SY5Y [3], the Activity result is reported as “Non-Toxic”. In addition, the inhibition at 100 µM in data set [4] was 45 to 50%.

Regarding `COc1ccc2oc(=O)c(-c3ccc(Br)nn3)cc2c1`, the “inhibition (INH)” value in data set [1] is reported as “Not Active”. Besides, the IC50 in data set [2] is 0.56 µM. Besides, the Ratio IC50 in the data set filed under Homo sapiens is over 179. The Activity result with SH-SY5Y [3] was “Non-Toxic”.

`Cc1ccc2cc(-c3ccc(Cl)nn3)c(=O)oc2c1`: in data set [1], the “inhibition (INH)” value is on record as “Not Active”. Further, in data set [2], the IC50 was 2.51 µM. Further, in the data set listed under Homo sapiens, the Ratio IC50 is over 39.8. Also, the Activity result with SH-SY5Y [3] is “Non-Toxic”.

In the case of `COc1ccc2oc(=O)c(-c3ccc(OC)nn3)cc2c1`, in data set [1], the “inhibition (INH)” value is “Not Active”. Also, the 50% inhibitory concentration (IC50) in data set [2] amounted to 11.1 µM. The Ratio IC50 in the data set listed under Homo sapiens was over 9. In addition, the Activity result with SH-SY5Y [3] is recorded as “Non-Toxic”.

For `Cc1cccc2cc(-c3ccc(Br)nn3)c(=O)oc12`, the “inhibition (INH)” value in data set [1] is “Not Active”. The IC50 in data set [2] was determined as 2.64 µM. Further, the Ratio IC50 in the data set filed under Homo sapiens is over 37.9. Besides, in the data set on SH-SY5Y [3], the Activity entry is given as “Non-Toxic”.

`Cc1ccc2oc(=O)c(-c3ccc(Br)nn3)cc2c1`: the “inhibition (INH)” value in data set [1] was “Not Active”. Moreover, in data set [2], the IC50 turned out to be 2.16 µM. Besides, the Ratio IC50 in the data set filed under Homo sapiens was over 46.3. The Activity result in the data set with SH-SY5Y [3] is given as “Non-Toxic”.

For the compound `COc1ccc(-c2cc3cccc(C)c3oc2=O)nn1`, the “inhibition (INH)” value in data set [1] is recorded as “Not Active”. In data set [2], the IC50 stood at 5.35 µM. In addition, the Ratio IC50 in the data set listed under Homo sapiens is over 18.7. Moreover, the Activity result with SH-SY5Y [3] is recorded as “Non-Toxic”.

As to `Cc1ccc2oc(=O)c(-c3ccc(Cl)nn3)cc2c1`, in data set [1], the “inhibition (INH)” value is “Not Active”. Besides, the IC50 in data set [2] turned out to be 13.5 µM. Moreover, in the data set filed under Homo sapiens, the Ratio IC50 is over 7.4. In addition, the Activity entry with SH-SY5Y [3] is given as “Non-Toxic”.

Regarding `Cc1cccc2cc(-c3ccc(Cl)nn3)c(=O)oc12`, the “inhibition (INH)” value in data set [1] was “Not Active”. Further, the IC50 in data set [2] turned out to be 22.7 µM. In addition, in the data set filed under Homo sapiens, the Ratio IC50 was over 4.4. The Activity entry with SH-SY5Y [3] is “Non-Toxic”.

Take `COc1ccc(-c2cc3cccc(OC)c3oc2=O)nn1`: the “inhibition (INH)” value in data set [1] and in data set [5] was “Not Active” throughout. Besides, the figures for the Activity entry in the data set with SH-SY5Y [3] and in the data set with SH-SY5Y [6] were “Non-Toxic” and “Toxic”, respectively.

In the case of `COc1ccc(-c2cc3cc(C)ccc3oc2=O)nn1`, in data set [1], the “inhibition (INH)” value is “Not Active”. In addition, the IC50 in data set [2] came out at 17.6 µM. Moreover, the Ratio IC50 in the data set listed under Homo sapiens was over 5.7. In addition, the Activity entry in the data set with SH-SY5Y [3] is given as “Non-Toxic”.

On to `COc1cccc2cc(-c3ccc(Br)nn3)c(=O)oc12`, for which, in data set [1], the “inhibition (INH)” value is recorded as “Not Active”. In addition, the half-inhibitory concentration (IC50) in data set [2] was determined as 12.8 µM. Besides, the Ratio IC50 in the data set filed under Homo sapiens is over 7.8. Also, in the data set with SH-SY5Y [3], the Activity result was “Non-Toxic”.
